Measured values taken from ChEMBL document CHEMBL1138290 (J Med Chem, 2007).

Key:
[1] = tested on: K562; assay: Antiproliferative activity against human K562 cells after 48 hrs; format: functional, cell-based; conditions: K562, 48 h
Summary of the method: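 Growth of K562 cells measured by counting cells with a hemocytometer after 48 h (2 days) of drug treatment. IC50 is the mean of at least three independent determinations.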

[2] = biological target: Tubulin (Sus scrofa, UniProt P02554+P02550); assay: Inhibition of porcine brain tubulin polymerization
[3] = biological target: Tubulin; assay: Displacement of [3H]colchicine from biotinylated tubulin by scintillation proximity assay; format: protein-complex assay, Homo sapiens
[4] = Cytotoxicity against human KB/HeLa cells after 48 hrs by XTT assay; format: functional, cell-based
Summary of the method: (§1)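 XTT proliferation assay with 48 h incubation with test compound. Each experiment run at least in duplicate (n = 2). IC50 calculated by nonlinear regression of dose-response curves.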

[5] = tested on: SK-OV-3; assay: Cytotoxicity against human SKOV3 cells after 48 hrs by XTT assay; format: functional, cell-based; conditions: SK-OV-3, 48 h; summary of the method: as §1
[6] = tested on: SF-268; assay: Cytotoxicity against human SF268 cells after 48 hrs by XTT assay; format: functional, cell-based; conditions: SF-268, 48 h; summary of the method: as §1
[7] = tested on: NCI-H460; assay: Cytotoxicity against human NCI-H460 cells after 48 hrs by XTT assay; format: functional, cell-based; conditions: NCI-H460, 48 h; summary of the method: as §1
[8] = tested on: RKO; assay: Cytotoxicity against human RKO cells after 48 hrs by XTT assay; format: functional, cell-based; summary of the method: as §1
[9] = tested on: RKO; assay: Cytotoxicity against human RKO cells with ectopic-inducible expression of p27kip1 after 48 hrs by XTT assay; format: functional, cell-based; summary of the method: as §1
[10] = Antiproliferative activity against rat L12 cells after 48 hrs by XTT assay; format: functional, cell-based
[11] = Antiproliferative activity against rat multidrug-resistant L12 cells after 48 hrs by XTT assay; format: functional, cell-based; conditions: L1.2, 48 h; summary of the method: as §1
[12] = tested on: L1210; assay: Antiproliferative activity against mouse L1210 cells after 48 hrs by XTT assay; format: functional, cell-based; conditions: L1210, 48 h; summary of the method: as §1
[13] = tested on: L1210; assay: Antiproliferative activity against mouse vincristine-resistant L1210 cells after 48 hrs by XTT assay; format: functional, cell-based; conditions: L1210, 48 h; summary of the method: as §1
[14] = tested on: P388; assay: Antiproliferative activity against mouse P388 cells after 48 hrs by XTT assay; format: functional, cell-based; conditions: P388, 48 h; summary of the method: as §1
[15] = tested on: P388; assay: Antiproliferative activity against mouse adriamycin-resistant P388 cells after 48 hrs by XTT assay; format: functional, cell-based; conditions: P388, 48 h; summary of the method: as §1
[16] = Cell cycle arrest in KB/HeLa cells assessed as accumulation at G2/M phase after 24 hrs by flow cytometric analysis; format: functional, cell-based; conditions: Homo sapiens
Summary of the method: (§2)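 Subconfluent KB/HeLa cells exposed to a range of compound concentrations for 24 h. Cell cycle phase distribution determined by flow cytometry. Experiments run at least in duplicate (n = 2).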

[17] = Cell cycle arrest in KB/HeLa cells assessed as accumulation at S phase at 0.1 nM after 24 hrs by flow cytometric analysis; format: functional, cell-based; conditions: Homo sapiens; summary of the method: as §2
[18] = Cell cycle arrest in KB/HeLa cells assessed as accumulation at S phase at 3.16 nM after 24 hrs by flow cytometric analysis; format: functional, cell-based; conditions: Homo sapiens; summary of the method: as §2
[19] = Cell cycle arrest in KB/HeLa cells assessed as accumulation at S phase at 0.3 nM after 24 hrs by flow cytometric analysis; format: functional, cell-based; conditions: Homo sapiens; summary of the method: as §2
[20] = Cell cycle arrest in KB/HeLa cells assessed as accumulation at S phase at 1 nM after 24 hrs by flow cytometric analysis; format: functional, cell-based; conditions: Homo sapiens; summary of the method: as §2
[21] = Cell cycle arrest in KB/HeLa cells assessed as accumulation at S phase at 10 nM after 24 hrs by flow cytometric analysis; format: functional, cell-based; conditions: Homo sapiens; summary of the method: as §2
[22] = Cell cycle arrest in KB/HeLa cells assessed as accumulation at S phase at 31.6 nM after 24 hrs by flow cytometric analysis; format: functional, cell-based; conditions: Homo sapiens; summary of the method: as §2
[23] = Cell cycle arrest in KB/HeLa cells assessed as accumulation at S phase at 100 nM after 24 hrs by flow cytometric analysis; format: functional, cell-based; conditions: Homo sapiens; summary of the method: as §2
[24] = Cell cycle arrest in KB/HeLa cells assessed as accumulation at S phase at 316 nM after 24 hrs by flow cytometric analysis; format: functional, cell-based; conditions: Homo sapiens; summary of the method: as §2
[25] = Cell cycle arrest in KB/HeLa cells assessed as accumulation at S phase at 1000 nM after 24 hrs by flow cytometric analysis; format: functional, cell-based; conditions: Homo sapiens; summary of the method: as §2
[26] = Cell cycle arrest in KB/HeLa cells assessed as accumulation at G2M phase at 0.1 nM after 24 hrs by flow cytometric analysis; format: functional, cell-based; conditions: Homo sapiens; summary of the method: as §2
[27] = Cell cycle arrest in KB/HeLa cells assessed as accumulation at G2M phase at 0.3 nM after 24 hrs by flow cytometric analysis; format: functional, cell-based; conditions: Homo sapiens; summary of the method: as §2
[28] = Cell cycle arrest in KB/HeLa cells assessed as accumulation at G2M phase at 1 nM after 24 hrs by flow cytometric analysis; format: functional, cell-based; conditions: Homo sapiens; summary of the method: as §2
[29] = Cell cycle arrest in KB/HeLa cells assessed as accumulation at G2M phase at 3.16 nM after 24 hrs by flow cytometric analysis; format: functional, cell-based; conditions: Homo sapiens
[30] = Cell cycle arrest in KB/HeLa cells assessed as accumulation at G2M phase at 10 nM after 24 hrs by flow cytometric analysis; format: functional, cell-based; conditions: Homo sapiens; summary of the method: as §2
[31] = Cell cycle arrest in KB/HeLa cells assessed as accumulation at G2M phase at 31.6 nM after 24 hrs by flow cytometric analysis; format: functional, cell-based; conditions: Homo sapiens; summary of the method: as §2
[32] = Cell cycle arrest in KB/HeLa cells assessed as accumulation at G2M phase at 100 nM after 24 hrs by flow cytometric analysis; format: functional, cell-based; conditions: Homo sapiens; summary of the method: as §2
[33] = Cell cycle arrest in KB/HeLa cells assessed as accumulation at G2M phase at 316 nM after 24 hrs by flow cytometric analysis; format: functional, cell-based; conditions: Homo sapiens; summary of the method: as §2
[34] = Cell cycle arrest in KB/HeLa cells assessed as accumulation at G2M phase at 1000 nM after 24 hrs by flow cytometric analysis; format: functional, cell-based; conditions: Homo sapiens; summary of the method: as §2
[35] = Cell cycle arrest in KB/HeLa cells assessed as accumulation at G1 phase at 0.1 nM after 24 hrs by flow cytometric analysis; format: functional, cell-based; conditions: Homo sapiens; summary of the method: as §2
[36] = Cell cycle arrest in KB/HeLa cells assessed as accumulation at G1 phase at 0.3 nM after 24 hrs by flow cytometric analysis; format: functional, cell-based; conditions: Homo sapiens; summary of the method: as §2
[37] = Cell cycle arrest in KB/HeLa cells assessed as accumulation at G1 phase at 1 nM after 24 hrs by flow cytometric analysis; format: functional, cell-based; conditions: Homo sapiens; summary of the method: as §2
[38] = Cell cycle arrest in KB/HeLa cells assessed as accumulation at G1 phase at 3.16 nM after 24 hrs by flow cytometric analysis; format: functional, cell-based; conditions: Homo sapiens; summary of the method: as §2
[39] = Cell cycle arrest in KB/HeLa cells assessed as accumulation at G1 phase at 10 nM after 24 hrs by flow cytometric analysis; format: functional, cell-based; conditions: Homo sapiens; summary of the method: as §2
[40] = Cell cycle arrest in KB/HeLa cells assessed as accumulation at G1 phase at 31.6 nM after 24 hrs by flow cytometric analysis; format: functional, cell-based; conditions: Homo sapiens; summary of the method: as §2
[41] = Cell cycle arrest in KB/HeLa cells assessed as accumulation at G1 phase at 100 nM after 24 hrs by flow cytometric analysis; format: functional, cell-based; conditions: Homo sapiens; summary of the method: as §2
[42] = Cell cycle arrest in KB/HeLa cells assessed as accumulation at G1 phase at 316 nM after 24 hrs by flow cytometric analysis; format: functional, cell-based; conditions: Homo sapiens; summary of the method: as §2
[43] = Cell cycle arrest in KB/HeLa cells assessed as accumulation at G1 phase at 1000 nM after 24 hrs by flow cytometric analysis; format: functional, cell-based; conditions: Homo sapiens; summary of the method: as §2

Work on COc1ccc(S(=O)(=O)Oc2c3ccccc3cc3ccccc23)cc1 yielded an IC50 [1] of 90 nM, an IC50 [2] of 1200 nM and an IC50 [3] of 560 nM. The IC50 [4] was 370 nM, the IC50 [5] was 250 nM and the IC50 [6] was 340 nM. It also gave an IC50 [7] of 640 nM, an IC50 [8] of 280 nM and an IC50 [9] of over 9000 nM. The IC50 [10] was 440 nM, the IC50 [11] was 360 nM and the IC50 [12] was 540 nM. The IC50 [13] was 460 nM, the IC50 [14] was 380 nM and the IC50 [15] was 270 nM. For the same compound, the EC50 [16] was 135 nM, the Activity [17] was 26.7% and the Activity [18] was 26%. It also gave an Activity [19] of 26%, an Activity [20] of 26.2% and an Activity [21] of 25.5%. The Activity [22] was 26.8%, the Activity [23] was 31% and the Activity [24] was 4.8%. The Activity [25] was 8.4%, the Activity [26] was 11.9% and the Activity [27] was 12.4%. The Activity [28] was 11.7%, the Activity [29] was 11.4% and the Activity [30] was 12.6%. For the same compound, the Activity [31] was 11.4%, the Activity [32] was 12.6% and the Activity [33] was 94.4%. The Activity [34] was 90.5%, the Activity [35] was 61.4% and the Activity [36] was 61.6%. The Activity [37] was 62.1%, the Activity [38] was 62.7% and the Activity [39] was 61.8%. For the same compound, the Activity [40] was 61.8%, the Activity [41] was 56.4% and the Activity [42] was 0.8%. The Activity [43] was 1.1%.

Work on COc1ccc(S(=O)(=O)Oc2c3ccccc3cc3sccc23)cc1 yielded an IC50 [1] of 60 nM, an IC50 [2] of 910 nM and an IC50 [3] of 510 nM. It also gave an IC50 [4] of 180 nM, an IC50 [5] of 210 nM and an IC50 [6] of 260 nM. For the same compound, the IC50 [7] was 210 nM, the IC50 [8] was 180 nM and the IC50 [9] was over 9000 nM. For the same compound, the IC50 [10] was 170 nM, the IC50 [11] was 190 nM and the IC50 [12] was 190 nM. The IC50 [13] was 200 nM, the IC50 [14] was 180 nM and the IC50 [15] was 180 nM. For the same compound, the EC50 [16] was 125 nM, the Activity [17] was 27.1% and the Activity [18] was 26.5%. For the same compound, the Activity [19] was 26.6%, the Activity [20] was 26.7% and the Activity [21] was 27.4%. For the same compound, the Activity [22] was 28.6%, the Activity [23] was 32.1% and the Activity [24] was 7%. For the same compound, the Activity [25] was 9.7%, the Activity [26] was 12.3% and the Activity [27] was 12%. For the same compound, the Activity [28] was 11.4%, the Activity [29] was 11.3% and the Activity [30] was 11.9%. For the same compound, the Activity [31] was 11.7%, the Activity [32] was 16.7% and the Activity [33] was 92.1%. For the same compound, the Activity [34] was 88.7%, the Activity [35] was 60.6% and the Activity [36] was 61.4%. It also gave an Activity [37] of 61.9%, an Activity [38] of 62.2% and an Activity [39] of 60.7%. It also gave an Activity [40] of 59.8%, an Activity [41] of 51.2% and an Activity [42] of 0.9%. For the same compound, the Activity [43] was 1.6%.
